Test results reported in ChEMBL document CHEMBL4371053, “A novel tetrazole analogue of resveratrol is a potent anticancer agent” (Bioorg Med Chem Lett, 2019).

Assays:
Type in all cases: functional
SF-268 = assay: Growth inhibition of human SF268 cells incubated for 48 hrs by sulforhodamine B assay; settings: SF-268, 48 h
How it was run: (§1)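 NCI-60 five-dose study at 10⁻⁴, 10⁻⁵, 10⁻⁶, 10⁻⁷ and 10⁻⁸ M, 48 h incubation. Growth determined from sulforhodamine B optical density before and after exposure, relative to vehicle control and time-zero counts. GI₅₀ is the molar concentration giving 50% growth inhibition.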

PC-3 = assay: Growth inhibition of human PC3 cells incubated for 48 hrs by sulforhodamine B assay; settings: PC-3, 48 h; how it was run: as §1
MOLT-4 = assay: Growth inhibition of human MOLT4 cells incubated for 48 hrs by sulforhodamine B assay; settings: MOLT-4, 48 h; how it was run: as §1
ACHN = assay: Growth inhibition of human ACHN cells incubated for 48 hrs by sulforhodamine B assay; how it was run: as §1
786-0 = assay: Growth inhibition of human 786-0 cells incubated for 48 hrs by sulforhodamine B assay; settings: 786-0, 48 h; how it was run: as §1
SNB-75 = assay: Growth inhibition of human SNB75 cells incubated for 48 hrs by sulforhodamine B assay; settings: SNB-75, 48 h
How it was run: (§2)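 NCI-60 screen run per Rubinstein protocol. Sulforhodamine B optical density was read before and after 48 h exposure to compound or vehicle. The single-dose pass at 10⁻⁵ M reported percent growth relative to vehicle control and time-zero cell number. The five-dose follow-up used 10⁻⁴ to 10⁻⁸ M, giving GI₅₀ as the molar concentration causing 50% growth inhibition.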

SW-620 = assay: Growth inhibition of human SW620 cells incubated for 48 hrs by sulforhodamine B assay; settings: SW-620, 48 h; how it was run: as §2
SNB-19 = assay: Growth inhibition of human SNB19 cells incubated for 48 hrs by sulforhodamine B assay; settings: SNB-19, 48 h; how it was run: as §2
A498 [1] = assay: Growth inhibition of human A498 cells incubated for 48 hrs by sulforhodamine B assay; settings: A498, 48 h; how it was run: as §1
SF-539 [2] = assay: Growth inhibition of human SF539 cells incubated for 48 hrs by sulforhodamine B assay; settings: SF-539, 48 h; how it was run: as §1
SK-MEL-5 = assay: Growth inhibition of human SK-MEL-5 cells at 10 uM after 48 hrs by sulforhodamine B assay relative to control; settings: SK-MEL-5, 48 h, values are per cent of control
How it was run: (§3)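 NCI-60 single-dose screen. Cells exposed to 10⁻⁵ M or to vehicle for 48 h. Growth measured by sulforhodamine B optical density before and after exposure. Reported as percent growth relative to vehicle control and to time-zero cell number; negative values indicate cell kill.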

U-251 = assay: Growth inhibition of human U251 cells incubated for 48 hrs by sulforhodamine B assay; settings: U-251, 48 h; how it was run: as §2
RXF 393 = assay: Growth inhibition of human RXF393 cells incubated for 48 hrs by sulforhodamine B assay; settings: RXF 393, 48 h; how it was run: as §1
MDA-MB-435 [3] = assay: Growth inhibition of human MDA-MB-435 cells incubated for 48 hrs by sulforhodamine B assay; settings: MDA-MB-435, 48 h; how it was run: as §1
SF-539 [4] = assay: Growth inhibition of human SF539 cells at 10 uM after 48 hrs by sulforhodamine B assay relative to control; settings: SF-539, 48 h, values are per cent of control; how it was run: as §3
HT-29 = assay: Growth inhibition of human HT-29 cells incubated for 48 hrs by sulforhodamine B assay; settings: HT-29, 48 h; how it was run: as §1
SR = assay: Growth inhibition of human SR cells incubated for 48 hrs by sulforhodamine B assay; how it was run: as §2
HCT-116 = assay: Growth inhibition of human HCT116 cells incubated for 48 hrs by sulforhodamine B assay; settings: HCT-116, 48 h; how it was run: as §1
MDA-MB-435 [5] = assay: Growth inhibition of human MDA-MB-435 cells at 10 uM after 48 hrs by sulforhodamine B assay relative to control; settings: MDA-MB-435, 48 h, values are per cent of control; how it was run: as §3
A498 [6] = assay: Growth inhibition of human A498 cells at 10 uM after 48 hrs by sulforhodamine B assay relative to control; settings: A498, 48 h, values are per cent of control; how it was run: as §3
SN12C = assay: Growth inhibition of human SN12C cells incubated for 48 hrs by sulforhodamine B assay
How it was run: (§4)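 NCI-60 screen: cells were exposed for 48 h to compound or vehicle, and growth was read as sulforhodamine B optical density before and after exposure. In the single-dose test at 10⁻⁵ M, percent growth was taken relative to vehicle control and time-zero cell number. In the five-dose test (10⁻⁴ to 10⁻⁸ M), GI₅₀ was the molar concentration causing 50% growth inhibition.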

TK-10 = assay: Growth inhibition of human TK10 cells incubated for 48 hrs by sulforhodamine B assay; settings: TK-10, 48 h; how it was run: as §4
CAKI-1 = assay: Growth inhibition of human Caki1 cells incubated for 48 hrs by sulforhodamine B assay; settings: CAKI-1, 48 h; how it was run: as §4
NCI-H460 = assay: Growth inhibition of human NCI-H460 cells incubated for 48 hrs by sulforhodamine B assay; settings: NCI-H460, 48 h; how it was run: as §4
OVCAR-8 = assay: Growth inhibition of human OVCAR8 cells incubated for 48 hrs by sulforhodamine B assay; settings: OVCAR-8, 48 h; how it was run: as §4
UACC-257 = assay: Growth inhibition of human UACC257 cells incubated for 48 hrs by sulforhodamine B assay; settings: UACC-257, 48 h; how it was run: as §4
EKVX = assay: Growth inhibition of human EKVX cells incubated for 48 hrs by sulforhodamine B assay; how it was run: as §4
OVCAR-5 = assay: Growth inhibition of human OVCAR5 cells incubated for 48 hrs by sulforhodamine B assay; settings: OVCAR-5, 48 h; how it was run: as §4
BT-549 = assay: Growth inhibition of human BT549 cells incubated for 48 hrs by sulforhodamine B assay; settings: BT-549, 48 h; how it was run: as §4
T47D = assay: Growth inhibition of human T47D cells incubated for 48 hrs by sulforhodamine B assay; how it was run: as §4
NCI-H322M = assay: Growth inhibition of human NCI-H322M cells incubated for 48 hrs by sulforhodamine B assay; how it was run: as §4
NCI-H226 = assay: Growth inhibition of human NCI-H226 cells incubated for 48 hrs by sulforhodamine B assay; settings: NCI-H226, 48 h; how it was run: as §4
Malme-3M = assay: Growth inhibition of human MALME-3M cells incubated for 48 hrs by sulforhodamine B assay; how it was run: as §4

Compound | GI50 (SF-268) [nM] | GI50 (PC-3) [nM] | GI50 (MOLT-4) [nM] | GI50 (ACHN) [nM] | GI50 (786-0) [nM] | GI50 (SNB-75) [nM] | GI50 (SW-620) [nM] | GI50 (SNB-19) [nM] | GI50 (SF-539 [2]) [nM] | growth, % of control at 10 µM (SK-MEL-5) [%] | GI50 (U-251) [nM] | GI50 (RXF 393) [nM] | GI50 (MDA-MB-435 [3]) [nM] | GI50 (HT-29) [nM] | GI50 (SR) [nM] | GI50 (HCT-116) [nM] | growth, % of control at 10 µM (MDA-MB-435 [5]) [%] | growth, % of control at 10 µM (A498 [6]) [%] | also measured
COc1ccc(/C=C(/c2cc(OC)c(OC)c(OC)c2)c2nnn[nH]2)cc1O | < 10 | < 10 | < 10 | < 10 | < 10 | < 10 | < 10 | < 10 | < 10 | -54 | < 10 | < 10 | < 10 | 2200 | < 10 | < 10 | -8.4 | -3.5 | GI50 (A498 [1]): < 10 nM; growth, % of control at 10 µM (SF-539 [4]): -1.97%
COc1ccc(/C(=C/c2ccc3ccccc3c2)c2nnn[nH]2)cc1OC | 6550 | 2360 | 4160 | 11300 | 5720 | 2510 | 1360 | 7840 | 2380 | 23.5 | 4460 | 2480 | 300 | 2690 | 2230 | 2420 | -41 | 14.5 | GI50 (SN12C): 9970 nM; GI50 (TK-10): 18500 nM; GI50 (CAKI-1): 2240 nM; GI50 (NCI-H460): 2810 nM; GI50 (OVCAR-8): 7100 nM; GI50 (UACC-257): 56600 nM; GI50 (EKVX): 18200 nM; GI50 (OVCAR-5): 6080 nM; GI50 (BT-549): 10900 nM; GI50 (T47D): 28200 nM; GI50 (NCI-H322M): 6880 nM; GI50 (NCI-H226): > 100000 nM; GI50 (Malme-3M): 3080 nM
